Assay results published in ChEMBL document CHEMBL1123861, “Antitumor agents. 89. Psychorubrin, a new cytotoxic naphthoquinone from Psychotria rubra and its structure-activity relationships” (1987).
Converted amounts (≈) assume the structure as drawn.

Each compound was assayed on KB (assay: Evaluated for cytotoxicity in the KB cell culture assay). Conditions: Homo sapiens, read-out: ED50 (the source's name).
Assay type: functional
Procedure, shortened: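 Cytotoxicity screen per NIH protocol. 10^4 tumor cells grown in MEM with 10% fetal calf serum; penicillin and streptomycin given on day 3. Drug tested at 0.1 to 20 µg/mL (N = 4). Viable cells counted by trypan blue exclusion and expressed as % of the 0.05% Tween 80-water control. ED50 estimated from a semi-log plot of concentration vs % viable cells.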

First: Cc1cc2c(o1)-c1ccccc1C(=O)C2=O
Second: Cc1cc2c(o1)C(=O)c1ccccc1C2=O
The EC50 of the first is 2-fold higher: 0.6 mg/L (≈ 2.83 µM) for the first, 0.3 mg/L (≈ 1.41 µM) for the second.

First: CC(O)c1cc2c(o1)C(=O)c1ccccc1C2=O (stereo not drawn)
Second: CC(=O)c1cc2c(o1)C(=O)c1ccccc1C2=O [NAPABUCASIN]
The EC50 of the first is 2-fold higher: 2 mg/L (≈ 8.26 µM) for the first, 1 mg/L (≈ 4.16 µM) for the second.

Going from `O=C1C2=C(CC(O)OC2)C(=O)c2ccccc21` (stereo not drawn) to `CC(=O)OC1CC2=C(CO1)C(=O)c1ccccc1C2=O` (stereo not drawn), the EC50 rises from 3 mg/L (≈ 13 µM) to 5 mg/L (≈ 18.4 µM) (1.7-fold).

`CC(=O)OC1CCC2=C(O1)C(=O)c1ccccc1C2=O` (stereo not drawn) and `COC1CCC2=C(O1)C(=O)c1ccccc1C2=O` (stereo not drawn) are within 1.5-fold of each other in EC50: 10 mg/L (≈ 36.7 µM) for the first, 11 mg/L (≈ 45 µM) for the second.

Compared with `O=C1C2=C(OC(Cl)CC2)C(=O)c2ccccc21` (stereo not drawn), `O=C1C2=C(OC(O)CC2)C(=O)c2ccccc21` (stereo not drawn) is 2.2-fold higher in EC50: 9.3 mg/L (≈ 37.4 µM) for the first, 20 mg/L (≈ 86.9 µM) for the second.

First: C=C/C=C1/C(=O)C(=O)c2ccccc2C1=O
Second: C/C=C/C1=C(O)C(=O)c2ccccc2C1=O
The EC50 of the first is 35-fold lower: 0.4 mg/L (≈ 1.88 µM) for the first, 14 mg/L (≈ 65.4 µM) for the second.

`C/C=C/C1=C(OC(C)=O)C(=O)c2ccccc2C1=O` and `C/C=C/C1=C(OC(=O)CC)C(=O)c2ccccc2C1=O` are within 1.5-fold of each other in EC50: 5.1 mg/L (≈ 19.9 µM) for the first, 6.5 mg/L (≈ 24 µM) for the second.

First: O=C1C2=C(OCC=C2)C(=O)c2ccccc21
Second: O=C1C2=C(OCCC2)C(=O)c2ccccc21
The EC50 of the first is 20-fold lower: 0.4 mg/L (≈ 1.88 µM) for the first, 8 mg/L (≈ 37.3 µM) for the second.

`C/C=C/C1=C(OC(=O)c2ccccc2)C(=O)c2ccccc2C1=O` and `CC(C)=CCC1=C(O)C(=O)c2ccccc2C1=O` [LAPACHOL] are within 1.5-fold of each other in EC50: 5.1 mg/L (≈ 16 µM) for the first, 4.4 mg/L (≈ 18.2 µM) for the second.
